These results are taken from ChEMBL document CHEMBL1125728, “Dopamine autoreceptor agonists as potential antipsychotics. 2. (Aminoalkoxy)-4H-1-benzopyran-4-ones” (J Med Chem, 1991).

Assay [1] has as its system Rattus norvegicus. Put plainly: Percentage of rats showing signs of stereotyped behavior at 17 mg/kg peroral dose and followed 1 hr later by 10 mg/kg sc of SKF-38393 and animals observed for 60 min postdose before being. The format is functional. An outline of the steps: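 Part 2: oral dose given to naive rats, six per dose, followed 1 h later by SKF 38393 (10 mg/kg sc). Stereotypy (repetitive rearing, head-swaying, sniffing, licking, gnawing lasting ≥5 s) rated over 60 min. Reported as percent of rats affected.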

Assay [2] is described as follows: Compound tested for its liability for extrapyramidal side effects (EPS) in terms of no. of animals showing signs of EPS/no. of animals tested upon po administration at a dose of 80 mg/Kg; 0/3. The format is functional.
The next assay deals with Dopamine receptor. Put plainly: Compound was tested for its inhibitory effect on the binding profile in Dopamine receptor using [3H]N-propylnorapomorphine in rat brain. The format is tissue-based. In a few lines: (§1)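 Rat brain receptor binding with the stated radioligands. IC50 obtained by nonlinear regression from four to five concentrations. [3H]flupenthixol and [3H]N-propylnorapomorphine values come from four independent determinations each, and the [3H]haloperidol value from two experiments. Remaining ligands were determined once.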

A further assay has as its target D(1A) dopamine receptor (Rattus norvegicus, UniProt P18901). Briefly: Compound was tested for its inhibitory effect on the binding profile in Dopamine receptor D1 using [3H]flupenthixol in rat brain. It is filed as tissue-based. In a few lines: as §1
Assay [3] concerns Rattus norvegicus. Put plainly: Compound tested for its effective dose to inhibit rat locomotor activity after sc administration of the compound. The format is functional. An outline of the steps: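 Rats dosed sc, with locomotor activity recorded for 30 min immediately after dosing. ED50 generated from four to five doses using 5–12 animals per dose, reported with ±95% confidence limits.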

In assay [4] the target is T1, Adrenergic receptor alpha-2 (Rattus norvegicus, UniProt P22086+P19328+P22909).
T1 sequence (P22086 whole entry): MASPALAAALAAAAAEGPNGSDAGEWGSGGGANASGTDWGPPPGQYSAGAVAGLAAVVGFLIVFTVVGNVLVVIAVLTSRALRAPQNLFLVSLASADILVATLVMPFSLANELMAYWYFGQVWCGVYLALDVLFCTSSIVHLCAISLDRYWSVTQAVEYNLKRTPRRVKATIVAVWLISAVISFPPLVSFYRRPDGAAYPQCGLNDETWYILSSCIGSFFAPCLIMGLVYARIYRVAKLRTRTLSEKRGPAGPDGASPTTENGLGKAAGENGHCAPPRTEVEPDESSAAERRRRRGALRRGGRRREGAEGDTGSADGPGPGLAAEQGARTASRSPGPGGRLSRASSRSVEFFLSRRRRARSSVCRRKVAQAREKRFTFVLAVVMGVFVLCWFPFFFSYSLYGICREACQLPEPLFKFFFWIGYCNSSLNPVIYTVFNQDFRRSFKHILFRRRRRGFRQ
T1 sequence (P19328 whole entry): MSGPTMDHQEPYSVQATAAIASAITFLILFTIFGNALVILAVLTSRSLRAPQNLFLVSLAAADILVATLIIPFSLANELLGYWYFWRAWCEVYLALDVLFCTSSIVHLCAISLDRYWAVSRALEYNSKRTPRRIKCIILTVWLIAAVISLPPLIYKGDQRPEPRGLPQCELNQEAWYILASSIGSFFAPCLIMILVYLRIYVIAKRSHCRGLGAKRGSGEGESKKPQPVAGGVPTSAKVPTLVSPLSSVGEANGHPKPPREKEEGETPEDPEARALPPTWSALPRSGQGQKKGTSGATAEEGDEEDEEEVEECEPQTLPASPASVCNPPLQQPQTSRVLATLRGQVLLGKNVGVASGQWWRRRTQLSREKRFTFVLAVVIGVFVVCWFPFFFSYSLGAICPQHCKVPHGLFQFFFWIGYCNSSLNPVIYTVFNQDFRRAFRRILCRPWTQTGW
T1 sequence (P22909 whole entry): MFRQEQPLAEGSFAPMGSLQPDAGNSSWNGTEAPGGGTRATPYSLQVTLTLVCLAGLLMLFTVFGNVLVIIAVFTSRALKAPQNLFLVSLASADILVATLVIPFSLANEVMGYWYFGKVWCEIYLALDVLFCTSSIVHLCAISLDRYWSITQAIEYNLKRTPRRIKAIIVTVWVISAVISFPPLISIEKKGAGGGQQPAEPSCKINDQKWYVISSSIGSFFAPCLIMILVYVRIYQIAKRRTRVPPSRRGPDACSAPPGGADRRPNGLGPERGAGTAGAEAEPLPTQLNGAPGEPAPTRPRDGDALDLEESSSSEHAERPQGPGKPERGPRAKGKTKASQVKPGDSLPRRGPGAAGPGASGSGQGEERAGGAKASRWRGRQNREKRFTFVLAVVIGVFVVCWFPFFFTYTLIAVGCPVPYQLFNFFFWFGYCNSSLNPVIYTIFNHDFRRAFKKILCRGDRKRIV
Put plainly: Compound was tested for its inhibitory effect on the binding profile in Alpha-2 adrenergic receptor using [3H]p-aminoclonidine in rat brain. It is filed as tissue-based. An outline of the steps: as §1

The next assay has as its system Mus musculus. Put plainly: Inhibition of mouse intraperitoneally. It is filed as functional. Particulars: ip. In a few lines:
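Inhibition of exploratory locomotor activity, scored together with motor coordination (ataxia). ED50 generated from four to five doses, with 5–12 animals per dose.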

In general, IC50 refers to the concentration that inhibits the measured activity by half. The term ED50 denotes the dose that gives a 50% effect, or the effect in half of the subjects. Lower therefore signals an effect at a small dose.

Sequence of D(1A) dopamine receptor (P18901 whole entry): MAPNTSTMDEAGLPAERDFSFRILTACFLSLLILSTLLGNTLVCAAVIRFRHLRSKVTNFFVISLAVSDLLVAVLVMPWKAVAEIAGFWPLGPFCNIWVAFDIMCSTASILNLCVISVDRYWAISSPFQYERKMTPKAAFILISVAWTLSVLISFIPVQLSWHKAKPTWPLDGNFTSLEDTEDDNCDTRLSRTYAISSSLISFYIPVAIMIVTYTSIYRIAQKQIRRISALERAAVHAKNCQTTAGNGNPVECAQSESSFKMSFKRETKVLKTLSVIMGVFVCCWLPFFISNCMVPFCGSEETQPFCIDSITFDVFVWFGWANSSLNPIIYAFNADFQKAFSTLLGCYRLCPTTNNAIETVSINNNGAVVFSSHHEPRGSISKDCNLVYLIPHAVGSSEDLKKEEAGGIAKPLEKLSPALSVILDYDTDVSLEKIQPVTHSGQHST

For `O=c1ccoc2cc(OCCCN3CCN(c4ccccn4)CC3)ccc12`, the Animals in the assay with Rattus norvegicus [1] turned out to be 0%. Also, the EPS in assay [2] came to 0. Moreover, the values for the IC50 (at Dopamine receptor; on D(1A) dopamine receptor; in assay [4]) were 59 nM, 21.7 µM and 2600 nM, respectively. The median effective dose (ED50) in the assay with Rattus norvegicus [3] came out at 0.58 mg/kg; with Mus musculus, 1.3 mg/kg.
